Screening data deposited in PubChem BioAssay by several laboratories.
Yeast superoxide: reduction of superoxide in aged yeast, primary screen, HTS; superoxide response (% of plate mean), % at 10 µM; S. cerevisiae aged cells, superoxide DHE fluorescence; stronger effect = lower value; 0.18% of 330,000 active;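 active means superoxide response under a set limit, about three screen SD below normal, cut at about 65% in these data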;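 further: yeast aged for seven days with compound at 30 °C before DHE staining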
TRPC4 inh: inhibitors of mouse TRPC4 channel, primary screen, Fluo4 calcium, HEK293 TRPC4beta/mu-opioid cells; B-score at 10 µM; AID 2247, 2010; Short transient receptor potential channel 4 (Mus musculus), Q9QUQ5; 0.39% of 300,000 active; DAMGO-evoked Fluo4 calcium flux; stronger effect = lower value;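 active means B-score over 3 SD under the library average, no early fluorescence shift, positive overall ratio signal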
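material = TRPC4beta/mu-opioid receptor HEK293 cell line | probe or stimulus = sequential submaximal and maximal DAMGO stimulation | compound dosing = one concentration per compound | measured by = Fluo4 Ca2+ flux fluorescence | evaluation = integrated fluorescence ratio relative to baseline, converted to per-well B score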
TRPC4 potent: positive allosteric modulators of TRPC4, primary screen, cell-based, mouse TRPC4beta, HEK293 mu-opioid, Fluo-4 calcium | Short transient receptor potential channel 4 (Mus musculus), Q9QUQ5 | DAMGO EC20, Fluo-4 Ca2+ flux; stronger effect = higher value | B-score at 10 µM | 0.42% of 310,000 active | AID 2227, 2009;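 active means B-score of calcium response area above 5 SD of library B-scores, with initial fluorescence ratio within 5 SD of library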
TRPC6 inhibitor: mouse TRPC6 channel inhibitors, primary screen, cell-based, HEK293, membrane potential dye; Short transient receptor potential channel 6 (Mus musculus), Q61143; ACh-evoked depolarization; stronger effect = lower value; B-score at 10 µM; 1.1% of 310,000 active; AID 2553, 2010;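 active means B-score under library mean minus 3 SD, initial fluorescence not abnormally high, positive integrated signal ratio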;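 further: B-score derived from integrated fluorescence ratio over the kinetic read; more negative B-score means stronger inhibition of depolarization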
Target sequence (Q61143 whole entry, looked up): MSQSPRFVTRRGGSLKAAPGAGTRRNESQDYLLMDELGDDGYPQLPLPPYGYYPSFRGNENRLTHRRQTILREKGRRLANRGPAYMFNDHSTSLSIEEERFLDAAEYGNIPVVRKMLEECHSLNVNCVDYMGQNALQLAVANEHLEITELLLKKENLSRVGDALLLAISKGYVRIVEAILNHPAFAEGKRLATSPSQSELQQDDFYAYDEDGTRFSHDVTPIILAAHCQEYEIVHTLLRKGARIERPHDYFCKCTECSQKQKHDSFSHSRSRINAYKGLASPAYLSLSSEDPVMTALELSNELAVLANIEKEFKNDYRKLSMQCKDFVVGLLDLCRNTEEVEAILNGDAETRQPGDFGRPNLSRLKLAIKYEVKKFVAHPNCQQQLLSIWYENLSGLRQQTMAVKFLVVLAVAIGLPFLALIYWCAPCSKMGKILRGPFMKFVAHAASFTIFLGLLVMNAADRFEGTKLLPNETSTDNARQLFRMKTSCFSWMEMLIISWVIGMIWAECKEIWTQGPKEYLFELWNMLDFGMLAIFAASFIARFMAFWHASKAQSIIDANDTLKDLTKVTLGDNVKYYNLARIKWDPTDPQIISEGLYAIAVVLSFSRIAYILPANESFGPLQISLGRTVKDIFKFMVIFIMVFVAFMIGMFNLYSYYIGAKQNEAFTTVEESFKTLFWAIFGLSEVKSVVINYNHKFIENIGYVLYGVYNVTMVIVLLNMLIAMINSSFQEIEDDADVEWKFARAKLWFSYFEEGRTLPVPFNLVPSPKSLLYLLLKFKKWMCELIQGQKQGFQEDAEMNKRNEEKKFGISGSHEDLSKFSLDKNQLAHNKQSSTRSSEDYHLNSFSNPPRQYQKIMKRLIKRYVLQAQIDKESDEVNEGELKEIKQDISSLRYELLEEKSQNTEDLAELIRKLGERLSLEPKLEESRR
TRPC4 agonist: activators of mouse TRPC4 channel, primary screen, Fluo4 calcium, HEK293 TRPC4beta/mu-opioid cells; Short transient receptor potential channel 4 (Mus musculus), Q9QUQ5; Fluo4 calcium fluorescence; stronger effect = higher value; B-score at 10 µM; 0.49% of 310,000 active;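 active means B-score above 5 SD of library B-scores, and initial fluorescence ratio not above library mean plus 5 SD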;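 further: positive B-score marks a calcium rise read as TRPC4 activation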
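system = HEK293 cells stably co-expressing mouse TRPC4beta and mu-opioid receptor | schedule = Fluo4 dye loading 45 min at room temperature, 110 s recording | measure = B-scored integrated calcium fluorescence ratio | signal = Fluo4 calcium-sensitive dye fluorescence, kinetic, 1 Hz baseline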
TRPC6 activator: mouse TRPC6 channel activators, primary screen, cell-based, HEK293, membrane potential dye; HEK293-TRPC6 membrane potential dye fluorescence; stronger effect = higher value; B-score at 10 µM; 0.13% of 310,000 active;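 active means B-score of the integrated fluorescence ratio above library mean plus 3 SD, and starting fluorescence ratio within library mean plus 5 SD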;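 further: higher score means more depolarization so channel activation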
Each line names hits and unclear results; the compound was inactive in the other large screens. A selection: hits, their analogues and other compounds. The true share with any hit is near 2.3%.

Cc1cc(C(=O)Nc2nnc(C(F)(F)F)s2)cs1	none
CCCc1cc(-c2n[nH]c(=S)n2CC(C)C)cs1	TRPC4 potent 13
Cc1ccc(OCCn2c(C)nc3ccccc32)cc1	TRPC4 inh -6
Cc1ccc(NC(=O)CCN2CCC(Cc3ccccc3)CC2)cc1	TRPC4 agonist 96
Cc1cccn2c(=O)c(/C=C(\C#N)S(=O)(=O)c3ccccc3)c(N3CCN(Cc4ccccc4)CC3)nc12	none
Cc1cc(Br)ccc1OCCN1CCCC1	TRPC4 potent 15
O=C(C1CCCN(S(=O)(=O)c2cccs2)C1)N1CCc2ccccc2C1 (centres undefined)	none
CCC(C(=O)NCc1ccco1)N(C(=O)CNS(=O)(=O)c1ccccc1)c1ccc(F)cc1 (centres undefined)	none
Cn1c(N)c(S(=O)(=O)N2CCN(c3ccccc3)CC2)c(=O)n(C)c1=O	none
CCN1CCN(c2ccc(S(=O)(=O)N3CCCCC3)cc2NC(=O)c2cccc(Cl)c2)CC1	TRPC4 potent 18, TRPC4 agonist 45
C/C(=C\c1cccc(Cl)c1Cl)C(=O)c1c(C)cc(C)[nH]c1=O	TRPC4 potent 19
Clc1ccc(-n2cc(-c3ccc(Br)cc3)[n+]3c2CCCCC3)cc1	TRPC4 inh -6
CCCCn1c(NCc2ccc(N(C)C)cc2)nc2ccccc21	TRPC4 inh -6
CN(CCOc1ccccc1)CC(O)COc1ccccc1 (centres undefined)	TRPC4 inh -6
O=[N+]([O-])c1cccc(-c2ccc(CN3CCCCC3)o2)c1	TRPC4 potent 13
CC(=Nc1ccc(Br)cc1)c1sc2ccccc2c1O	none
CCCc1nc2ccccc2n1CCOc1ccccc1	TRPC4 inh -6
COC(=O)CSc1nnc2n(-c3ccc(OC)cc3)c(=O)c3c4c(sc3n12)CCCCC4	TRPC4 inh -7
Cc1c(Cl)cccc1NC(=S)NCc1cccn1C	TRPC4 inh -6
CCCNC(=O)C(CC)NC(=O)c1cccc([N+](=O)[O-])c1 (centres undefined)	none (no result: TRPC4 inh, TRPC4 potent, TRPC6 inhibitor, TRPC4 agonist, TRPC6 activator)
CSCC[C@H](N)C(=O)N1CCC(C(=O)N[C@@H](Cc2c[nH]c3ccccc23)C(=O)O)CC1	none
Nc1nc(CN2CCN(c3ccccn3)CC2)nc(Nc2ccc(F)cc2)n1	none
CCOC(=O)CSc1nc(C)cc(Oc2ccc(=O)n(C)n2)n1	none
CC12CCC(C/C1=N\OC(=O)c1ccc(F)cc1)C2(C)C (centres undefined)	none
OC1(c2ccc(Br)cc2)CCN(Cc2cccc(Br)c2)CC1	none
COc1ccc2nc(C)cc(N3CCN(S(=O)(=O)c4ccccc4F)CC3)c2c1	none (no result: TRPC4 inh, TRPC4 potent, TRPC6 inhibitor, TRPC4 agonist, TRPC6 activator)
O=C1c2ccccc2-c2onc3ccc(NCCCn4ccnc4)c1c23	none
Cc1ccc(S(=O)(=O)N2CCCCC2)cc1NC(=O)c1cc2ccccc2o1	none (no result: TRPC4 inh, TRPC4 potent, TRPC6 inhibitor, TRPC4 agonist, TRPC6 activator)
CN(C)CCCN(C(=O)c1ccc(S(=O)(=O)N2CCc3ccccc32)cc1)c1nc2ccc(F)cc2s1	TRPC4 agonist 111
CCCCN(CC)CCCNC(=O)C1c2ccccc2C(=O)N(C)C1c1cn(C)c2ccccc12 (centres undefined)	TRPC4 agonist 80
CC(C)(C)c1csc(NC(=O)c2cccs2)n1	none
CCOc1ccc(-n2c(C)c(C(C)=O)c3cc(O)ccc32)cc1	TRPC4 potent 11
O=C(Nc1ccc(Oc2ccccc2)nc1)C1CCN(Cc2ccccc2)CC1	TRPC4 inh -6
O=c1c(Cc2ccccc2)c(O)ccn1CCc1cnc[nH]1	TRPC4 agonist 129
COC(=O)C1C(c2ccccc2)C(C(=O)N2CCN(C)CC2)C1c1ccccc1 (centres undefined)	TRPC4 agonist 64
Nc1sc(-c2ccccc2)n[n+]1Cc1cccc2cccnc12	TRPC4 agonist 58
CC(C)=CCN1CCN(Cc2cccc3c2OCO3)CC1CCO (centres undefined)	none
CCN1CCN(c2c(Cl)cccc2NC(=O)c2cc3ccccc3o2)CC1	TRPC4 potent 23
CNS(=O)(=O)c1ccc(NC(=O)Nc2cccc(F)c2)cc1	TRPC4 agonist 44
CC(=O)c1oc2ccccc2c1NC(=O)CCCN1C(=O)c2ccccc2C1=O	none
CCC(=O)N1CCc2cc(Br)cc(S(=O)(=O)NC3CCN(Cc4ccccc4)CC3)c21	none
Cc1ccc(NC(=S)Nc2ccc(Cl)c(Cl)c2)c(OC(F)F)c1	none
O=C(NCc1ccc(F)cc1)c1cccc(S(=O)(=O)N2CCCC2)c1	none
CCCN1CCc2[nH]c(=S)[nH]c(=O)c2C1	none
COn1c(-c2ccc(C)cc2)nc2ncccc21	none
O=Cc1[nH]c2ccccc2c1N(C(=O)CCl)c1ccc([N+](=O)[O-])cc1	TRPC4 agonist 45
CCC(C)(C)NC(=O)C(c1sccc1C)N(Cc1ccco1)C(=O)c1csnn1 (centres undefined)	TRPC6 inhibitor -5.8
O=S(=O)(Cc1ccccc1Cl)NCCc1ccccc1	none
c1coc(CNc2nc3ccccc3n2CCN2CCOCC2)c1	none
NNc1nc(-c2ccccc2Cl)nc2sc3c(c12)CCCC3	TRPC4 potent 12
C=CCc1ccccc1OCC(CN1CCCCC1)OC(C)=O (centres undefined)	TRPC4 inh -6
CN(C)C(CNC(=O)C1CC(=O)N(Cc2ccccc2)C1)c1ccccc1 (centres undefined)	TRPC4 agonist 72
CN(C)CCNC(=O)c1scc2c1CCCC2	TRPC4 agonist 142
CC1(C)CC(NCCN2CCN(C3=CC(=C(C#N)C#N)CC(C)(C)C3)CC2)=CC(=C(C#N)C#N)C1	TRPC4 agonist 55 (no result: TRPC4 inh)
CCCCn1c(NCc2ccncc2)nc2ccccc21	none
Cc1ccccc1CSCCC(=O)NCCc1ccccc1	none
Cc1ccc(-c2nn(-c3ccccc3)cc2CSC(=N)N)cc1	TRPC4 agonist 68
Cc1nc2ccccc2n1CCCOc1ccccc1	none
Cc1cccc2cc(CN(Cc3nnnn3C3CCCC3)C3CCCCC3)c(=O)[nH]c12	none
Fc1ccc(-c2nn(-c3ccccc3)cc2CNCc2ccccc2)cc1	TRPC4 agonist 96
